# Experimental data collected from several papers.
# Protocols differ between the studies behind these lines.
# CHRM5: Muscarinic acetylcholine receptor M5 (CHRM5, Homo sapiens, UniProt P08912)
# MPO: Myeloperoxidase (MPO, Homo sapiens, UniProt P05164)
# CES2: Cocaine esterase (CES2, Homo sapiens, UniProt O00748)
# UDP-N-acetylglucosamine--dolichyl-phosphate N-acetylglucosaminephosphotransferase: UDP-N-acetylglucosamine--dolichyl-phosphate N-acetylglucosaminephosphotransferase (Homo sapiens, UniProt Q9H3H5)
Structure (SMILES),target,effect on,mode,technique,setting,IC50 [µM]
O=C(CCNC(=O)CNC(=O)CC(c1ccccc1)(c1ccccc1)c1ccccc1)NCC1CCN(Cc2ccc(F)cc2)CC1,CHRM5,ligand displacement,,radioligand,cell membranes,35.2
NCC(=O)O,"ltaA (Aeromonas jandaei, UniProt O07051)",enzyme activity,inhibitor,,,990
CC[N+](CC)(CC)Cc1ccccc1.CC[N+](CC)(CC)Cc1ccccc1.[Br][Co-2]([Br])([Br])[Br],MPO,enzyme activity,inhibitor,absorbance,,8.53
O=C(O[C@@H]1[C@@H](O)[C@H](Oc2cc(O)c3c(c2)O[C@H](c2ccccc2)CC3=O)O[C@@H]2COC(=O)c3cc(O)c(O)c(O)c3-c3c(cc(O)c(O)c3O)C(=O)O[C@@H]12)c1cc(O)c(O)c(O)c1,"Protein disulfide-isomerase A6 (PDIA6, Homo sapiens, UniProt Q15084)",enzyme activity,inhibitor,fluorescence,,1.5
NC/C(=C\F)COc1cccc(Cn2c(=S)[nH]c(=O)c3[nH]cnc32)c1,MPO,enzyme activity,inhibitor,fluorescence,,0.017
O=C(CCNC(=O)CNC(=O)CC(c1ccccc1)(c1ccccc1)c1ccccc1)NC[C@@H]1CCCN(Cc2cccnc2F)C1,CHRM5,ligand displacement,,radioligand,cell membranes,> 30
COc1cc2c(cc1OC)C(=O)/C(=C/c1cc3ccccc3c3ccccc13)C2,CES2,enzyme activity,inhibitor,fluorescence,with preincubation,2.98
Cc1nn(-c2nc3ccccc3[nH]2)c(O)c1C(c1ccccn1)c1c(C)nn(-c2nc3ccccc3[nH]2)c1O,"Cyclic GMP-AMP synthase (CGAS, Homo sapiens, UniProt Q8N884)",enzyme activity,inhibitor,,,> 40
O=C(c1ccc(F)c(F)c1Nc1ccc(I)cc1F)N1CC(O)([C@@H]2CCCCN2)C1,CES2,enzyme activity,inhibitor,fluorescence,with preincubation,> 100
CC(C)OCCn1c(=S)[nH]c(=O)c2[nH]ccc21,MPO,enzyme activity,inhibitor,fluorescence,,0.038
Cn1cc(C2=C(c3cn(CCCSC(=N)N)c4ccccc34)C(=O)NC2=O)c2ccccc21,"Serine/threonine-protein kinase 10 (STK10, Homo sapiens, UniProt O94804)",enzyme activity,inhibitor,,,0.118
CCc1cc2c(cc1N1CCC(N3CCOCC3)CC1)C(C)(C)c1[nH]c3cc(C#N)ccc3c1C2=O,CES2,enzyme activity,inhibitor,fluorescence,with preincubation,> 100
CO[C@H]1[C@H](O[C@H]([C@H]2O[C@@H](n3ccc(=O)[nH]c3=O)[C@H](O)[C@@H]2O)[C@H](NCCCNC(=O)[C@@H](NC(=O)[C@@H](NC(=O)N[C@H](C(=O)O)C(C)C)[C@@H]2CCN=C(N)N2)[C@@H](OC(=O)CCCCCCCCCCCCN(O)C(=N)N)C(C)C)C(=O)O)O[C@H](CN)[C@H]1O,UDP-N-acetylglucosamine--dolichyl-phosphate N-acetylglucosaminephosphotransferase,enzyme activity,inhibitor,,,0.18
COc1cc2c(cc1OC)C(=O)/C(=C/c1ccc(C)cc1F)C2,CES2,enzyme activity,inhibitor,fluorescence,with preincubation,> 100
CO[C@H]1[C@H](O[C@H]([C@H]2O[C@@H](n3ccc(=O)[nH]c3=O)[C@H](O)[C@@H]2O)[C@H](NCCCNC(=O)[C@@H](NC(=O)[C@@H](NC(=O)N[C@H](C(=O)O)C(C)C)[C@@H]2CCN=C(N)N2)[C@@H](O)C(C)C)C(=O)O)O[C@H](CN)[C@H]1O,UDP-N-acetylglucosamine--dolichyl-phosphate N-acetylglucosaminephosphotransferase,enzyme activity,inhibitor,,,> 50
